Data from ChEMBL document CHEMBL3351381, “Synthesis, structure-activity relationship studies, and antibacterial evaluation of 4-chromanones and chalcones, as well as olympicin A and derivatives” (J Med Chem, 2014).
Values after ≈ are worked out from the molar mass of the structure shown.

Experiments:
[1] = system: Mycobacterium tuberculosis; experiment: Antimicrobial activity against Mycobacterium tuberculosis H37Rv by microbroth dilution method; assay type: functional
Enterococcus faecalis = experiment: Antimicrobial activity against Enterococcus faecalis ATCC 33186 by microbroth dilution method; assay type: functional
Staphylococcus aureus [2] = experiment: Antimicrobial activity against methicillin-sensitive Staphylococcus aureus ATCC 29213 by microbroth dilution method; assay type: functional
Escherichia coli [3] = experiment: Antimicrobial activity against Escherichia coli K-12 by microbroth dilution method; assay type: functional
Escherichia coli [4] = experiment: Antimicrobial activity against tolC-deficient Escherichia coli by microbroth dilution method; assay type: functional
Staphylococcus aureus [5] = experiment: Antimicrobial activity against methicillin-resistant Staphylococcus aureus NRS 70 by microbroth dilution method; assay type: functional
Klebsiella pneumoniae = experiment: Antimicrobial activity against Klebsiella pneumoniae ATCC 33495 at >200 ug/ml by microbroth dilution method; assay type: functional
Pseudomonas aeruginosa = experiment: Antimicrobial activity against Pseudomonas aeruginosa PAO1 at >200 ug/ml by microbroth dilution method; assay type: functional
[6] = Solubility of the compound in DMEM/FBS medium; assay type: physicochemical
How it was run: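 Solubility limit estimated from 2-fold serial dilutions in DMEM with 5% FBS kept overnight at 37 °C; highest concentration with no visible precipitate taken.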

Vero = experiment: Cytotoxicity against african green monkey Vero cells assessed as reduction in cell viability by MTT assay; assay type: cell-based; details: Chlorocebus sabaeus
How it was run: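 Vero kidney epithelial cells (ATCC CCL-81) in DMEM/10% FBS, trypsinized, seeded near 10% confluence, left overnight to adhere; medium swapped for DMEM/FBS with 2-fold serial compound dilutions.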

[7] = Selectivity index, ratio of CC50 for african green monkey Vero cells to IC50 for methicillin-resistant Staphylococcus aureus NRS 70; assay type: functional
How it was run: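 Vero kidney epithelial cells were grown in DMEM/10% FBS, trypsinized, seeded at about 10% confluence and left overnight to adhere. They were then exposed to 2-fold serial compound dilutions in DMEM/FBS, and viability was read by MTT after overnight solubilization. SI = cytotoxic IC50 divided by MIC against MRSA.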

[8] = Inhibition of Escherichia coli topoisomerase 4 assessed as inhibition of decatenation of catenated kinetoplast DNA after 30 mins by electrophoretic analysis
[9] = Inhibition of purified recombinant Escherichia coli topoisomerase 1 assessed as relaxation of supercoiled plasmid DNA after 30 mins by electrophoretic analysis

Structure (SMILES) | MIC [1] | MIC (Enterococcus faecalis) | MIC (Staphylococcus aureus [2]) | MIC (Escherichia coli [3]) | MIC (Escherichia coli [4]) | MIC (Staphylococcus aureus [5]) | MIC (Klebsiella pneumoniae) | MIC (Pseudomonas aeruginosa) | solubility [6] | IC50 (Vero) | Selectivity Index [7] | IC50 [8] | IC50 [9]
CCCCCCCCCC1C/C(=N\O)c2c(O)cc(O)cc2O1 (stereo unspecified) | 100 µg/mL (≈ 311 µM) | 6.25 µg/mL (≈ 19.4 µM) | 12.5 µg/mL (≈ 38.9 µM) | > 200 µg/mL | > 200 µg/mL | 12.5 µg/mL (≈ 38.9 µM) | > 200 µg/mL | > 200 µg/mL | 37.5 µg/mL (≈ 117 µM) | 10.1 µg/mL (≈ 31.4 µM) | 0.8 | – | –
CC(C)=CCCC(C)CC1CC(=O)c2ccc(O)cc2O1 (stereo unspecified) | 200 µg/mL (≈ 694 µM) | 12.5 µg/mL (≈ 43.3 µM) | 6.25 µg/mL (≈ 21.7 µM) | > 200 µg/mL | 1.56 µg/mL (≈ 5.41 µM) | 3.13 µg/mL (≈ 10.9 µM) | > 200 µg/mL | > 200 µg/mL | > 200 µg/mL | 28.8 µg/mL (≈ 99.9 µM) | 9.2 | – | –
CCn1cc(C(=O)O)c(=O)c2ccc(C)nc21 [NALIDIXIC ACID] | – | – | – | – | – | – | – | – | – | – | – | 806 µM | –
CC1(C)C2CC=C(C3CC(=O)c4ccc(O)cc4O3)C1C2 (stereo unspecified) | > 200 µg/mL | > 200 µg/mL | 200 µg/mL (≈ 703 µM) | > 200 µg/mL | 6.25 µg/mL (≈ 22 µM) | 200 µg/mL (≈ 703 µM) | > 200 µg/mL | > 200 µg/mL | – | – | – | – | –
CCCC1C/C(=N\O)c2c(O)cc(O)cc2O1 (stereo unspecified) | 100 µg/mL (≈ 421 µM) | 100 µg/mL (≈ 421 µM) | 100 µg/mL (≈ 421 µM) | > 200 µg/mL | 25 µg/mL (≈ 105 µM) | 50 µg/mL (≈ 211 µM) | > 200 µg/mL | > 200 µg/mL | – | – | – | – | –
CCCCCc1cc(OC(=O)c2c(O)cc(O)cc2CCCCC)cc(O)c1C(=O)O | – | – | – | – | – | – | – | – | – | – | – | – | 14 µM
COCOc1ccc2c(c1)OC(C1=CCC3CC1C3(C)C)CC2=O (stereo unspecified) | 100 µg/mL (≈ 304 µM) | > 200 µg/mL | > 200 µg/mL | > 200 µg/mL | 6.25 µg/mL (≈ 19 µM) | > 200 µg/mL | > 200 µg/mL | > 200 µg/mL | – | – | – | – | –
CCCCCCC1CC(O)c2ccc(O)cc2O1 (stereo unspecified) | 50 µg/mL (≈ 200 µM) | 50 µg/mL (≈ 200 µM) | > 200 µg/mL | > 200 µg/mL | 3.13 µg/mL (≈ 12.5 µM) | 200 µg/mL (≈ 799 µM) | > 200 µg/mL | > 200 µg/mL | – | – | – | – | –
CSc1ccc2c(c1)N(CCC1CCCCN1C)c1ccccc1S2 (stereo unspecified) [THIORIDAZINE] | – | – | – | – | – | – | – | – | – | 5.3 µg/mL (≈ 14.3 µM) | – | – | –
CCCCCCCC1CC(O)c2ccc(O)cc2O1 (stereo unspecified) | 25 µg/mL (≈ 94.6 µM) | 25 µg/mL (≈ 94.6 µM) | 12.5 µg/mL (≈ 47.3 µM) | > 200 µg/mL | 6.25 µg/mL (≈ 23.6 µM) | 12.5 µg/mL (≈ 47.3 µM) | > 200 µg/mL | > 200 µg/mL | – | – | – | – | –
CC1(C)C2CC=C(/C=C/C(=O)c3c(O)cc(O)cc3O)C1C2 (stereo unspecified) | > 200 µg/mL | 25 µg/mL (≈ 83.2 µM) | > 200 µg/mL | > 200 µg/mL | 6.25 µg/mL (≈ 20.8 µM) | 200 µg/mL (≈ 666 µM) | > 200 µg/mL | > 200 µg/mL | – | – | – | – | –
CCCCCCCC1CC(=O)c2ccc(O)cc2O1 (stereo unspecified) | 50 µg/mL (≈ 191 µM) | > 200 µg/mL | > 200 µg/mL | > 200 µg/mL | 1.56 µg/mL (≈ 5.95 µM) | > 200 µg/mL | > 200 µg/mL | > 200 µg/mL | – | – | – | – | –
CC(C)=CCCC(C)CC1CC(=O)c2cc(O)ccc2O1 (stereo unspecified) | 200 µg/mL (≈ 694 µM) | 6.25 µg/mL (≈ 21.7 µM) | 6.25 µg/mL (≈ 21.7 µM) | > 200 µg/mL | 3.13 µg/mL (≈ 10.9 µM) | 12.5 µg/mL (≈ 43.3 µM) | > 200 µg/mL | > 200 µg/mL | – | – | – | – | –
CCCC1CC(=O)c2c(O)cc(O)cc2O1 (stereo unspecified) | 200 µg/mL (≈ 900 µM) | 200 µg/mL (≈ 900 µM) | 100 µg/mL (≈ 450 µM) | > 200 µg/mL | 50 µg/mL (≈ 225 µM) | 100 µg/mL (≈ 450 µM) | > 200 µg/mL | > 200 µg/mL | – | – | – | – | –
CCCCCCCCCC1C/C(=N\OC)c2c(O)cc(O)cc2O1 (stereo unspecified) | 200 µg/mL (≈ 596 µM) | > 200 µg/mL | 100 µg/mL (≈ 298 µM) | > 200 µg/mL | > 200 µg/mL | 25 µg/mL (≈ 74.5 µM) | > 200 µg/mL | > 200 µg/mL | – | – | – | – | –
CCCCCCCC1C/C(=N\O)c2c(O)cc(O)cc2O1 (stereo unspecified) | 100 µg/mL (≈ 341 µM) | 6.25 µg/mL (≈ 21.3 µM) | – | > 200 µg/mL | – | – | > 200 µg/mL | > 200 µg/mL | > 200 µg/mL | 9.6 µg/mL (≈ 32.7 µM) | 3.1 | – | –
CCCCCCCCCC1CC(=O)c2ccc(O)cc2O1 (stereo unspecified) | > 200 µg/mL | 200 µg/mL (≈ 689 µM) | > 200 µg/mL | > 200 µg/mL | > 200 µg/mL | > 200 µg/mL | > 200 µg/mL | > 200 µg/mL | – | – | – | – | –
O=C1CC2(CCCCCC2)Oc2cc(O)ccc21 | 100 µg/mL (≈ 406 µM) | 200 µg/mL (≈ 812 µM) | 50 µg/mL (≈ 203 µM) | > 200 µg/mL | 12.5 µg/mL (≈ 50.7 µM) | 50 µg/mL (≈ 203 µM) | > 200 µg/mL | > 200 µg/mL | – | – | – | – | –
CCCC1CC(=O)c2c(OCOC)cc(OCOC)cc2O1 (stereo unspecified) | 100 µg/mL (≈ 322 µM) | > 200 µg/mL | > 200 µg/mL | > 200 µg/mL | 100 µg/mL (≈ 322 µM) | > 200 µg/mL | > 200 µg/mL | > 200 µg/mL | – | – | – | – | –
CCCCCCC1CC(=O)c2c(OCOC)cc(OCOC)cc2O1 (stereo unspecified) | 50 µg/mL (≈ 142 µM) | > 200 µg/mL | > 200 µg/mL | > 200 µg/mL | 6.25 µg/mL (≈ 17.7 µM) | > 200 µg/mL | > 200 µg/mL | > 200 µg/mL | – | – | – | – | –
CCCCCCCCOc1ccccc1/C=C/C(=O)c1ccc(O)cc1O | > 200 µg/mL | 1.56 µg/mL (≈ 4.23 µM) | 25 µg/mL (≈ 67.8 µM) | > 200 µg/mL | > 200 µg/mL | 6.25 µg/mL (≈ 17 µM) | > 200 µg/mL | > 200 µg/mL | – | – | – | – | –
O=C1CC2(CCCC2)Oc2cc(O)ccc21 | 200 µg/mL (≈ 916 µM) | > 200 µg/mL | > 200 µg/mL | > 200 µg/mL | 100 µg/mL (≈ 458 µM) | > 200 µg/mL | > 200 µg/mL | > 200 µg/mL | – | – | – | – | –
O=C1CC(C2CCCC2)Oc2cc(O)cc(O)c21 (stereo unspecified) | 200 µg/mL (≈ 806 µM) | 50 µg/mL (≈ 201 µM) | 100 µg/mL (≈ 403 µM) | > 200 µg/mL | 6.25 µg/mL (≈ 25.2 µM) | 50 µg/mL (≈ 201 µM) | > 200 µg/mL | > 200 µg/mL | – | – | – | – | –
CCCCCCCCCC1CC(O)c2ccc(O)cc2O1 (stereo unspecified) | > 200 µg/mL | 50 µg/mL (≈ 171 µM) | 20 µg/mL (≈ 68.4 µM) | > 200 µg/mL | 12.5 µg/mL (≈ 42.7 µM) | 25 µg/mL (≈ 85.5 µM) | > 200 µg/mL | > 200 µg/mL | – | – | – | – | –
CCCCCCCCCC1CC(=O)c2c(O)cc(O)cc2O1 (stereo unspecified) | 100 µg/mL (≈ 326 µM) | 100 µg/mL (≈ 326 µM) | 100 µg/mL (≈ 326 µM) | > 200 µg/mL | 12.5 µg/mL (≈ 40.8 µM) | 3.13 µg/mL (≈ 10.2 µM) | > 200 µg/mL | > 200 µg/mL | > 200 µg/mL | 8.6 µg/mL (≈ 28.1 µM) | 2.8 | – | –
CCCCCCC1C/C(=N\O)c2c(O)cc(O)cc2O1 (stereo unspecified) | 100 µg/mL (≈ 358 µM) | 12.5 µg/mL (≈ 44.7 µM) | 6.25 µg/mL (≈ 22.4 µM) | > 200 µg/mL | 3.13 µg/mL (≈ 11.2 µM) | 6.25 µg/mL (≈ 22.4 µM) | > 200 µg/mL | > 200 µg/mL | – | – | – | – | –
